The values below come from ChEMBL document CHEMBL3877250, “Design, synthesis, and biological evaluation of (2E)-(2-oxo-1, 2-dihydro-3H-indol-3-ylidene)acetate derivatives as anti-proliferative agents through ROS-induced cell apoptosis” (Eur J Med Chem, 2016).

Assay [1] concerns HCT-116. In words: Induction of apoptosis in human HCT116 cells assessed as early apoptotic cells at 0.5 uM after 48 hrs by Annexin V-FITC/propidium iodide staining based flow cytometry (reference value: 3.8%). The format is functional. In a few lines:
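HCT116 seeded at 2×10^5 cells/well, cultured 6 h, then treated 48 h at 0.1, 0.5, 1, 4, 8 or 16 µM; DMSO (0.1%) served as vehicle. Cells washed twice in cold PBS, resuspended in binding buffer with FITC Annexin V and PI for 15 min at RT in the dark, diluted, and run on flow cytometry within 1 h.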

Assay [2] deals with HCT-116. Kind of assay: Induction of apoptosis in human HCT116 cells assessed as late apoptotic cells at 16 uM after 48 hrs by Annexin V-FITC/propidium iodide staining based flow cytometry (reference value: 6.7%). The format is functional.
The test system of assay [3] is HCT-116. In words: Induction of apoptosis in human HCT116 cells assessed as late apoptotic cells at 0.5 uM after 48 hrs by Annexin V-FITC/propidium iodide staining based flow cytometry (reference value: 6.7%). The assay is classed as functional. In general terms: A flow cytometer gives signals particle by particle.
In assay [4] the test system is HCT-116. In words: Induction of apoptosis in human HCT116 cells assessed as necrotic cells at 8 uM after 48 hrs by Annexin V-FITC/propidium iodide staining based flow cytometry (reference value: 0.8%). The assay is classed as functional.
The test system of assay [5] is HCT-116. Kind of assay: Induction of apoptosis in human HCT116 cells assessed as necrotic cells at 0.1 uM after 48 hrs by Annexin V-FITC/propidium iodide staining based flow cytometry (reference value: 0.8%). The assay is classed as functional.
Assay [6] in a line: Cell cycle arrest in human HCT116 cells assessed as sub-G1 phase accumulation at 0.5 uM after 48 hrs by Annexin V-FITC/propidium iodide staining based flow cytometry (reference value: 4.36%). To be noted: HCT-116. The format is functional.
The test system of assay [7] is HCT-116. In words: Induction of apoptosis in human HCT116 cells assessed as increase in intracellular reactive oxygen species at 2 to 3 hrs by DCFH-DA probe-based flow cytometry. The format is functional, cell-based.
Assay [8] is described as follows: Cytotoxicity against human HCT116 cells assessed as growth inhibition at 20 uM after 72 hrs by CCK-8 assay. The assay is classed as functional. Particulars: HCT-116, 72 h, read-out: GI. In a few lines:
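Cells kept in RPMI 1640 with 10% heat-inactivated fetal calf serum and 1% streptomycin/penicillin at 37 °C, 5% CO2. After compound exposure, CCK-8 was added and cells were incubated 4 h at 37 °C, then absorbance was read at 450 nm. Viability is relative to untreated cells (100%). IC50 comes from nonlinear regression, mean of three separate determinations. Single-concentration screen at 20 µM.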
(In general: Formazan colour is commonly taken as a measure of viable cells.)

Assay [9] concerns HCT-116. In words: Induction of apoptosis in human HCT116 cells assessed as live cells at 1 uM after 48 hrs by Annexin V-FITC/propidium iodide staining based flow cytometry (reference value: 88.7%). The assay is classed as functional.
A short description of assay [10]: Cell cycle arrest in human HCT116 cells assessed as G2/M phase accumulation at 0.5 uM after 48 hrs by Annexin V-FITC/propidium iodide staining based flow cytometry (reference value: 25.3%). The format is functional. Particulars: HCT-116.

As to `CC(C)(C)OC(=O)/C=C1/C(=O)Nc2ccccc21`, the Activity is 2.9% in assay [1]; 69.1% in assay [2]; 7.5% in assay [3]; 0.8% in assay [4]; 0.6% in assay [5]; 0.25% in [6]. The Activity entry is “Dose-dependent effect” in [7], 87.9% in assay [9] and 27.4% in assay [10]. In assay [8], the inhibition of growth at 20 µM stood at 89.5%.
